# Laboratory results published in PMC6634314 (Cell chemical biology, 2019).
# Experiments:
# MAP2K2 [1] = assay: MIB washout assay; type: binding, Human; settings: H23 cells, 1 μM 4h, MIB pulldown ratio SM1-71/SM1-71-R
# AAK1 [2] = target: T1, AAK1 (Homo sapiens, UniProt Q2M2I8); assay: MIB washout assay; type: binding; settings: H23 cells, 1 μM 4h, MIB pulldown ratio SM1-71/SM1-71-R
# BMP2K [3] = target: T2, BMP2K (Homo sapiens, UniProt Q9NSY1); assay: MIB washout assay; type: binding; settings: H23 cells, 1 μM 4h, MIB pulldown ratio SM1-71/SM1-71-R
# MAP3K1 = assay: MIB washout assay; type: binding, Human; settings: H23 cells, 1 μM 4h, 0h post-washout, MIB pulldown ratio SM1-71/SM1-71-R
# PIK3R4 = assay: MIB washout assay; type: binding, Human; settings: H23 cells, 1 μM 4h, MIB pulldown ratio SM1-71/SM1-71-R
# EPHA10 = assay: MIB washout assay; type: binding, Human; settings: H23 cells, 1 μM 4h, MIB pulldown ratio SM1-71/SM1-71-R
# EPHB2 = assay: MIB washout assay; type: binding, Human; settings: H23 cells, 1 μM 4h, MIB pulldown ratio SM1-71/SM1-71-R
# EPHA2 = assay: MIB washout assay; type: binding, Human; settings: H23 cells, 1 μM 4h, MIB pulldown ratio SM1-71/SM1-71-R
# AGK = assay: MIB washout assay; type: binding, Human; settings: H23 cells, 1 μM 4h, MIB pulldown ratio SM1-71/SM1-71-R
# PKMYT1 = assay: MIB washout assay; type: binding, Human; settings: H23 cells, 1 μM 4h, MIB pulldown ratio SM1-71/SM1-71-R
# CDK9 = assay: MIB washout assay; type: binding, Human; settings: H23 cells, 1 μM 4h, MIB pulldown ratio SM1-71/SM1-71-R
# IGF1R = assay: MIB washout assay; type: binding, Human; settings: H23 cells, 1 μM 4h, MIB pulldown ratio SM1-71/SM1-71-R
# INSR = assay: MIB washout assay; type: binding, Human; settings: H23 cells, 1 μM 4h, MIB pulldown ratio SM1-71/SM1-71-R
# TGFBR2 = assay: MIB washout assay; type: binding, Human; settings: H23 cells, 1 μM 4h, MIB pulldown ratio SM1-71/SM1-71-R
# CDK17 = assay: MIB washout assay; type: binding, Human; settings: H23 cells, 1 μM 4h, MIB pulldown ratio SM1-71/SM1-71-R
# LYN = assay: MIB washout assay; type: binding, Human; settings: H23 cells, 1 μM 4h, MIB pulldown ratio SM1-71/SM1-71-R
# HCK = assay: MIB washout assay; type: binding, Human; settings: H23 cells, 1 μM 4h, MIB pulldown ratio SM1-71/SM1-71-R
# ACVR1B = assay: MIB washout assay; type: binding, Human; settings: H23 cells, 1 μM 4h, MIB pulldown ratio SM1-71/SM1-71-R
# MARK2 = assay: MIB washout assay; type: binding, Human; settings: H23 cells, 1 μM 4h, MIB pulldown ratio SM1-71/SM1-71-R
# TK2 = assay: MIB washout assay; type: binding, Human; settings: H23 cells, 1 μM 4h, MIB pulldown ratio SM1-71/SM1-71-R
# FYN = assay: MIB washout assay; type: binding, Human; settings: H23 cells, 1 μM 4h, MIB pulldown ratio SM1-71/SM1-71-R
# PRKDC = assay: MIB washout assay; type: binding, Human; settings: H23 cells, 1 μM 4h, MIB pulldown ratio SM1-71/SM1-71-R
# CSNK1D = assay: MIB washout assay; type: binding, Human; settings: H23 cells, 1 μM 4h, MIB pulldown ratio SM1-71/SM1-71-R
# TNIK = assay: MIB washout assay; type: binding, Human; settings: H23 cells, 1 μM 4h, MIB pulldown ratio SM1-71/SM1-71-R
# CSNK1G3 = assay: MIB washout assay; type: binding, Human; settings: H23 cells, 1 μM 4h, MIB pulldown ratio SM1-71/SM1-71-R
# ACVR1 = assay: MIB washout assay; type: binding, Human
# [4] = tested on: H23-KRAS^G12C non-small cell lung cancer (NSCLC) cell line; assay: proliferation assay; type: cell-based, Human
# In short: (§1)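 NSCLC lines were mycoplasma-tested and treated with various concentrations of test compound for 72 h. Cell viability was then measured by CellTiter-Glo luminescence.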
# Calu-6-KRAS^Q61K = assay: proliferation assay; type: cell-based, Human; settings: Calu-6-KRAS^Q61K cells (Fig. S2)
# In short: as §1
# 43 recombinant kinases = assay: thermal stability shift assay; type: binding; settings: 21 of 43 recombinant kinases; protein 2 μM, inhibitor 10 μM
# GSK3B = GSK3B (Homo sapiens, UniProt P49841); assay: mass shift assay; type: binding; settings: incubated 4 and 24h
# In short: (§2)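 Kinase protein at 0.12 mM in 10 mM HEPES pH 7.5, 500 mM NaCl, incubated with 0.2 mM test compound at 4°C for 4 h and 24 h. Samples were diluted in 0.1% formic acid and desalted on a C3 pre-column. ESI-TOF was run in positive mode at 120 V, and intact mass was obtained by deconvolution to detect the adduct.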
# MAPK3 = MAPK3 (Homo sapiens, UniProt P27361); assay: mass shift assay; type: binding; settings: incubated 4 and 24h
# In short: as §2
# SRC [5] = target: T3, SRC (Homo sapiens, UniProt P12931); assay: mass shift assay; type: binding; settings: incubated 4 and 24h
# In short: as §2
# Target sequence in this assay (P12931 whole entry, species assumed): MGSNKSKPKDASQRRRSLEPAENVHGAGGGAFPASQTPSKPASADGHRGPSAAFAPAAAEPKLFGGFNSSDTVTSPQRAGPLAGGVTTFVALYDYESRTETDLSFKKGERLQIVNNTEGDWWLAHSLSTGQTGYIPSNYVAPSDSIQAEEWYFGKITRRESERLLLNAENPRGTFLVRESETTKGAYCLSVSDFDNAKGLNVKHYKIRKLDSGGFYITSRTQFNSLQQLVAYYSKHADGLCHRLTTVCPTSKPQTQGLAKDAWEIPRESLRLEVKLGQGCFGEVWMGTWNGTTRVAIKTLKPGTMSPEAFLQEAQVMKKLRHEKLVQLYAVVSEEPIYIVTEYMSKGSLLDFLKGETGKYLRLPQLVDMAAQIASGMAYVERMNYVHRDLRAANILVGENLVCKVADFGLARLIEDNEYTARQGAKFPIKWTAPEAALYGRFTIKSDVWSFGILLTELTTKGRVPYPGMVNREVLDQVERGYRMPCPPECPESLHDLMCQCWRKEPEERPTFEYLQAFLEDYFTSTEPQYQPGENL
# MAP2K1 = MAP2K1 (Homo sapiens, UniProt Q02750); assay: mass shift assay; type: binding; settings: incubated 4 and 24h
# In short: as §2
# MAP2K2 [6] = target: MAP2K2 (Homo sapiens, UniProt P36507); assay: mass shift assay; type: binding; settings: incubated 4 and 24h
# In short: as §2
# SRC [7] = target: T3, SRC; assay: MIB dose-dependent kinase inhibition assay; type: binding; settings: read-out: IC50 in the MIB assay, H23 cell lysate, overnight 4°C
# Target sequence in this assay (P12931 whole entry): as the sequence (P12931 whole entry, species assumed) above
# AAK1 [8] = target: T1, AAK1; assay: MIB dose-dependent kinase inhibition assay; type: binding; settings: read-out: IC50 in the MIB assay, H23 cell lysate, overnight 4°C
# LIMK1 = LIMK1 (Homo sapiens, UniProt P53667); assay: MIB dose-dependent kinase inhibition assay; type: binding; settings: read-out: IC50 in the MIB assay, H23 cell lysate, overnight 4°C
# BMP2K [9] = target: T2, BMP2K; assay: MIB dose-dependent kinase inhibition assay; type: binding; settings: read-out: IC50 in the MIB assay, H23 cell lysate, overnight 4°C
# CDK13 = settings: H23 cells, 1 μM 4h, MIB pulldown ratio SM1-71/SM1-71-R
# T2 sequence (Q9NSY1 whole entry): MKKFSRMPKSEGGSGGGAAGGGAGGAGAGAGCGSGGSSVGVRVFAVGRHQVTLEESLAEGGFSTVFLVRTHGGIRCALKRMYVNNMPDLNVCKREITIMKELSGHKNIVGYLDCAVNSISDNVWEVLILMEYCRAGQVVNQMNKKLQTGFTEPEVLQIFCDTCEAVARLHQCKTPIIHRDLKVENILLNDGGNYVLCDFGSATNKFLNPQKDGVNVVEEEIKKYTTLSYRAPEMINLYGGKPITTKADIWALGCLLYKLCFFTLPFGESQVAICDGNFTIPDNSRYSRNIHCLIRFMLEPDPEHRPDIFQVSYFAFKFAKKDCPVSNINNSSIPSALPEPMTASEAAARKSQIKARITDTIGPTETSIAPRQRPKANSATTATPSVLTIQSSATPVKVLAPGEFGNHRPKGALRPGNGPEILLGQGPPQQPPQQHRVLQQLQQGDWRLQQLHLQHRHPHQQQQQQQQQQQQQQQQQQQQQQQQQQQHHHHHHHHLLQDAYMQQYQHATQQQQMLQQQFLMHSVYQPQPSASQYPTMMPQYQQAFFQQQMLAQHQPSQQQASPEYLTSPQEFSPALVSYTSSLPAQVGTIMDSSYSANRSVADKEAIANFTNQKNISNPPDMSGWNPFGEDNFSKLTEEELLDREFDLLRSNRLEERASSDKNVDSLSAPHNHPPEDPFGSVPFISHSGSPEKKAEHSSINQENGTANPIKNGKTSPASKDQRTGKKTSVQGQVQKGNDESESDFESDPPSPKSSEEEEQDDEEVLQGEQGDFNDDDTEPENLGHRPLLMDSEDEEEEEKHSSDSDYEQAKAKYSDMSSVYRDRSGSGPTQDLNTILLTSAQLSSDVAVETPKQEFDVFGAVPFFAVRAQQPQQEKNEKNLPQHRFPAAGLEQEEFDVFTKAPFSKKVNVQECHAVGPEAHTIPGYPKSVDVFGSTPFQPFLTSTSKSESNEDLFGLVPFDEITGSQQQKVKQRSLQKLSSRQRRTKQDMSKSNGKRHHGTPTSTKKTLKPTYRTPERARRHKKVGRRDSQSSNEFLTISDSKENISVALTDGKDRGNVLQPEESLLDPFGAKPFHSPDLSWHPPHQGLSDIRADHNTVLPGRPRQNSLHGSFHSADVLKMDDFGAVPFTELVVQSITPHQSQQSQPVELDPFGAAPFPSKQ
# T1 sequence (Q2M2I8 whole entry): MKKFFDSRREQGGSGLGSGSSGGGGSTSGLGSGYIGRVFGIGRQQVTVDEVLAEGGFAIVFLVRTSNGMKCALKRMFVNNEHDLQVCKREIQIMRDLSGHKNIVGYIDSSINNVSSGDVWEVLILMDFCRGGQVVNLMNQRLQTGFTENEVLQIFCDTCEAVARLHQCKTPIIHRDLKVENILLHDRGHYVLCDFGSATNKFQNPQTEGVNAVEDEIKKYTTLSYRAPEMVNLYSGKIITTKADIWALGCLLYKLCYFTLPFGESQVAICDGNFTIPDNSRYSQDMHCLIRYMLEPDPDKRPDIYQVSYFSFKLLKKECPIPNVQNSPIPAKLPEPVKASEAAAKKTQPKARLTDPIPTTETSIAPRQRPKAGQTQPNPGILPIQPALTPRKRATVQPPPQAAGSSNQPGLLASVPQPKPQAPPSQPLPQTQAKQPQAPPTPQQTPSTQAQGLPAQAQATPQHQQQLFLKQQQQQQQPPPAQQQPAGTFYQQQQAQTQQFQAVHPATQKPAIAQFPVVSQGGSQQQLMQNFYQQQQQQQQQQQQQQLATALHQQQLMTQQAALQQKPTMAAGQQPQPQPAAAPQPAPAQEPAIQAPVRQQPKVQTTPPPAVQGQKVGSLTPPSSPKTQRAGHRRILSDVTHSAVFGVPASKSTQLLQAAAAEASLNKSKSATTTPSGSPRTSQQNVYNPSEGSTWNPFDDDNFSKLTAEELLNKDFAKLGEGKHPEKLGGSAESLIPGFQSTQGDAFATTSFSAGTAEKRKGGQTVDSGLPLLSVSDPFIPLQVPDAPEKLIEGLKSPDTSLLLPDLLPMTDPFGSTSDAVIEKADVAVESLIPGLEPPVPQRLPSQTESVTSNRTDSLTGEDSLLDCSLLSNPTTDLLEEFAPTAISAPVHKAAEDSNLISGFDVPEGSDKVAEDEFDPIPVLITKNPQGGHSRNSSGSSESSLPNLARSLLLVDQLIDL
# MAPK3, sequence (P27361 whole entry): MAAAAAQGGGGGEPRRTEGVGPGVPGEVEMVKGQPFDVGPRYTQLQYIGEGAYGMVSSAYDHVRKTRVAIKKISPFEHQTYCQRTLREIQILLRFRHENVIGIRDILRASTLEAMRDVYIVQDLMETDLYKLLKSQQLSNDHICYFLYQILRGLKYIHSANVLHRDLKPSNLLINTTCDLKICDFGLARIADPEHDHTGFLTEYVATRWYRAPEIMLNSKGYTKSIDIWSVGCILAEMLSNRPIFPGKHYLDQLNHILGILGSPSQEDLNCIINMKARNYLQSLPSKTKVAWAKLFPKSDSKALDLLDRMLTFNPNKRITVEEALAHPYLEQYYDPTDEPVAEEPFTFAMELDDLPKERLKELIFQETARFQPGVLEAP
# GSK3B, sequence (P49841 whole entry, species assumed): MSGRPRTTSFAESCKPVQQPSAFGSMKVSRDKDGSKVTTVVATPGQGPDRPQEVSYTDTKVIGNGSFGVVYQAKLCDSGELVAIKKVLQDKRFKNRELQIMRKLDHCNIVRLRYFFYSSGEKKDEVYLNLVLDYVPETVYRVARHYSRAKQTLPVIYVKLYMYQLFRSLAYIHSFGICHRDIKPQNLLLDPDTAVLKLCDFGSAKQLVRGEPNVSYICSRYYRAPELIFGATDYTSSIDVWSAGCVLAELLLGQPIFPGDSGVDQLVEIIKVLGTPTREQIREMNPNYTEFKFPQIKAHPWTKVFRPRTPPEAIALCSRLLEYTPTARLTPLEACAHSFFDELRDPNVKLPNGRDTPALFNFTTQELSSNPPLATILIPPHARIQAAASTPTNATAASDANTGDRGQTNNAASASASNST
# LIMK1, sequence (P53667 whole entry): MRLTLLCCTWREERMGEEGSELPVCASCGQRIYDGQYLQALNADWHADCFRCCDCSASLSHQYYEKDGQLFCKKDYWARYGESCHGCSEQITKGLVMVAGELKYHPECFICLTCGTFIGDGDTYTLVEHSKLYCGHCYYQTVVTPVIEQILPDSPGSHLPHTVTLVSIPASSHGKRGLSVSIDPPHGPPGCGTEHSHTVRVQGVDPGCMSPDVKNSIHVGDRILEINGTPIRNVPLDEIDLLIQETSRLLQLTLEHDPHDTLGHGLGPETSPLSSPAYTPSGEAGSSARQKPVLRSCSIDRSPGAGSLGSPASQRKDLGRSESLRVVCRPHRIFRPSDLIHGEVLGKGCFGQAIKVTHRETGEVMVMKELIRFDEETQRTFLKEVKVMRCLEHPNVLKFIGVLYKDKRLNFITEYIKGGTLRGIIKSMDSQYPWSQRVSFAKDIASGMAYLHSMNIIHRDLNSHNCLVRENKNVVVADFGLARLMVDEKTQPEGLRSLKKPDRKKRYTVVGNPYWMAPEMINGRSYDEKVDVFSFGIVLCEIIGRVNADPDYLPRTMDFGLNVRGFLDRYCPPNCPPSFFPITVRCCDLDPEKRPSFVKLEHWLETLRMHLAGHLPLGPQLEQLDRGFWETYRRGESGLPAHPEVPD
# MAP2K1, sequence (Q02750 whole entry, species assumed): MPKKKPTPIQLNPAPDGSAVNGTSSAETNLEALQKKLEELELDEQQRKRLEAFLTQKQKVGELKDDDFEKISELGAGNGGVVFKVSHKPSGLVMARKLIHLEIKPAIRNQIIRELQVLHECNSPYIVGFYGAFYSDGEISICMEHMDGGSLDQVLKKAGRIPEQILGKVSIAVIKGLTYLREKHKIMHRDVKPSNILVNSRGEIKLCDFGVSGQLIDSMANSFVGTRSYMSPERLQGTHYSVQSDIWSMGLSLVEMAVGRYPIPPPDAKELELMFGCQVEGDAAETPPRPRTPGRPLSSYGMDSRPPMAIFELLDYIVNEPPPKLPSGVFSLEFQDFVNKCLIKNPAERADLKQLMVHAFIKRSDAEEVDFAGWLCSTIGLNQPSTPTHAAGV
structure (smiles),measurement,setting,value
C=CC(=O)Nc1ccccc1Nc1nc(Nc2ccc(N3CCN(C)CC3)cc2)ncc1Cl [SM1-71],BI-0h,MAP2K2 [1]; 0h post-washout,0.03
same,BI-6h,MAP2K2 [1]; 6h post-washout,0.18
same,BI-0h,AAK1 [2]; 0h post-washout,0.27
same,BI-6h,AAK1 [2]; 6h post-washout,0.32
same,BI-0h,BMP2K [3]; 0h post-washout,0.23
same,BI-6h,BMP2K [3]; 6h post-washout,0.27
same,BI-0h,MAP3K1,0.2
same,BI-0h,PIK3R4; 0h post-washout,0.36
same,BI-6h,PIK3R4; 6h post-washout,0.47
same,BI-0h,EPHA10; 0h post-washout,0.72
same,BI-6h,EPHA10; 6h post-washout,0.63
same,BI-0h,EPHB2; 0h post-washout,0.7
same,BI-6h,EPHB2; 6h post-washout,0.5
same,BI-0h,EPHA2; 0h post-washout,0.71
same,BI-6h,EPHA2; 6h post-washout,0.49
same,BI-0h,AGK; 0h post-washout,0.66
same,BI-6h,AGK; 6h post-washout,0.5
same,BI-0h,PKMYT1; 0h post-washout,0.47
same,BI-6h,PKMYT1; 6h post-washout,0.8
same,BI-0h,CDK9; 0h post-washout,0.46
same,BI-6h,CDK9; 6h post-washout,0.96
same,BI-0h,IGF1R; 0h post-washout,0.45
same,BI-6h,IGF1R; 6h post-washout,0.64
same,BI-0h,INSR; 0h post-washout,0.52
same,BI-6h,INSR; 6h post-washout,0.76
same,BI-0h,TGFBR2; 0h post-washout,0.53
same,BI-6h,TGFBR2; 6h post-washout,0.6
same,BI-0h,CDK17; 0h post-washout,0.46
same,BI-6h,CDK17; 6h post-washout,0.76
same,BI-0h,LYN; 0h post-washout,1.1
same,BI-6h,LYN; 6h post-washout,0.79
same,BI-0h,HCK; 0h post-washout,1.3
same,BI-6h,HCK; 6h post-washout,0.85
same,BI-0h,ACVR1B; 0h post-washout,0.9
same,BI-6h,ACVR1B; 6h post-washout,0.92
same,BI-0h,MARK2; 0h post-washout,0.74
same,BI-6h,MARK2; 6h post-washout,1.13
same,BI-0h,TK2; 0h post-washout,0.83
same,BI-6h,TK2; 6h post-washout,0.95
same,BI-0h,FYN; 0h post-washout,0.81
same,BI-6h,FYN; 6h post-washout,0.91
same,BI-0h,PRKDC; 0h post-washout,0.76
same,BI-6h,PRKDC; 6h post-washout,0.77
same,BI-0h,CSNK1D; 0h post-washout,0.71
same,BI-6h,CSNK1D; 6h post-washout,0.78
same,BI-0h,TNIK; 0h post-washout,0.67
same,BI-6h,TNIK; 6h post-washout,0.74
same,BI-0h,CSNK1G3; 0h post-washout,0.77
same,BI-6h,CSNK1G3; 6h post-washout,0.75
same,BI-0h,"ACVR1; H23 cells, 1 μM 4h, 0h post-washout, MIB pulldown ratio SM1-71/SM1-71-R",0.81
same,BI-6h,"ACVR1; H23 cells, 1 μM 4h, 6h post-washout, MIB pulldown ratio SM1-71/SM1-71-R",0.3
same,Binding,ACVR1; class from BI 0h and 6h,Weakly Irreversible
same,growth inhibitory effects,[4]; H23-KRAS^G12C cells (Fig. S2),strong growth inhibitory effects
same,IC50,"[4]; proliferation assays, H23-KRAS^G12C cells (Fig. S2A)",400 nM
same,growth inhibitory effects,Calu-6-KRAS^Q61K,strong growth inhibitory effects
same,ΔTm shifts,43 recombinant kinases,> 6 °C
same,covalent adduct formation (mass shift),GSK3B,formed covalent adducts
same,covalent adduct formation (mass shift),MAPK3,formed covalent adducts
same,covalent adduct formation (mass shift),SRC [5],formed covalent adducts
same,covalent adduct formation (mass shift),MAP2K1,formed covalent adducts
same,covalent adduct formation (mass shift),MAP2K2 [6],formed covalent adducts
same,IC50,SRC [7],< 10 nM
same,IC50,AAK1 [8],< 10 nM
same,IC50,LIMK1,< 10 nM
same,IC50,BMP2K [9],< 10 nM
same,BI-0h,CDK13; 0h post-washout,0.57
same,BI-6h,CDK13; 6h post-washout,0.57
